Screens deposited in PubChem by several laboratories.
Shown are actives, neighbours in structure and some others; about 2.8% of the full set was active somewhere.
NPY Y1 blocker = NPY-Y1 receptor antagonists, primary screen, cell-based; Neuropeptide Y receptor type 1 (Homo sapiens), P25929; HEK293-CNG Y1 cells, membrane potential fluorescence; NPY at EC95, then isoproterenol; inhibition, % at 3.6 µM; 1% of 200,000 active;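 active = inhibition above the campaign mean inhibition of all tested compounds plus 3 SD, cut at about 20% in these data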;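 also: 0% = DMSO wells given NPY plus isoproterenol and 100% = isoproterenol alone without NPY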
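Benchmarks – high control isoproterenol alone, low control NPY with isoproterenol · Material – HEK293 Y1/CNG channel cell line · Times – dye 3 h, compound 60 min room temperature, stimulation 45 min · Probe or stimulus – NPY (25 nM), isoproterenol (1 µM), Ro 20-1724 (25 µM) · Evaluation – % inhibition of NPY effect · Signal – fluorescence, membrane potential probe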
NPY Y2 blocker = NPY-Y2 receptor antagonists, primary screen, cell-based | 0.99% of 140,000 active | NPY-Y2 expressing cells, antagonist mode | AID 793, 2007 | Neuropeptide Y receptor type 2 (Homo sapiens), P49146 | inhibition, % at 2.7 µM; in the data active = inhibition above about 17%;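 also: 0% = vehicle with agonist challenge and 100% = reference antagonist with challenge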
Target sequence (P49146 whole entry, looked up): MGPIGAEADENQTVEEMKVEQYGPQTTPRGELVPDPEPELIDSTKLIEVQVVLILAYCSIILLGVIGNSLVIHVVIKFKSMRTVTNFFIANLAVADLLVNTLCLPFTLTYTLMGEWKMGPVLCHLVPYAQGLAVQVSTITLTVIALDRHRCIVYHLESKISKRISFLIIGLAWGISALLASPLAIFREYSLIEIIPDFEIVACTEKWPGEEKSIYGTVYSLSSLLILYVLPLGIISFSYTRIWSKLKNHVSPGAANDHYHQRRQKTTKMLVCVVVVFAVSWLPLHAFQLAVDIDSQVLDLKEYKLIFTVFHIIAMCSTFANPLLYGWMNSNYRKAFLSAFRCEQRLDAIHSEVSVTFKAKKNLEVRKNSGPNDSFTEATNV
EP2 antag = human EP2 receptor antagonists, primary screen, TR-FRET cAMP, C6 glioma cells. C6 glioma cells expressing human EP2; cells stimulated with saturating PGE2. Prostaglandin E2 receptor EP2 subtype (Homo sapiens), P43116. 0.52% of 260,000 active. inhibition, % at 25 µM;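 active = percent inhibition above 40 after rounding to a whole number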;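 also: rat C6 glioma host cells with rolipram phosphodiesterase inhibitor present; the protocol text gives 20 µM as final concentration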
NPY-Y2 PAM-ag = NPY-Y2 potentiators or agonists, primary screen, cell-based; AID 1359, 2008; activation, % at 3.6 µM; Neuropeptide Y receptor type 2 (Homo sapiens), P49146; cells expressing NPY-Y2, potentiator/agonist read-out; 0.45% of 220,000 active; in the data active = activation above about 27%;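 also: cells stimulated with NPY near EC25 plus isoproterenol at EC100; 0% = vehicle plus submaximal agonist and 100% = vehicle plus saturating agonist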
EP2 modulator = EP2 receptor modulators, cAMP readout, primary screen, cell-based, HTRF cAMP, PGE2 stimulation. induction, % at 25 µM. 0.83% of 260,000 active. EP2-expressing cells, cAMP HTRF FRET, PGE2 co-stimulation. Prostaglandin E2 receptor EP2 subtype (Homo sapiens), P43116;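 active = compounds whose cAMP rise, as percent of the full-agonist control response, exceeds 60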;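 also: rat C6 glioma line stably carrying human EP2 under a CMV promoter; the protocol text gives 20 µM as final concentration; 100% = response of wells given 1 µM PGE2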
NPY1 pot ag = NPY-Y1 receptor potentiators or agonists, primary screen, cell-based; Neuropeptide Y receptor type 1 (Homo sapiens), P25929; NPY-Y1 expressing cells, potentiator/agonist activation; activation, % at 3.6 µM; 0.37% of 220,000 active; in the data active = activation above about 33%, passing the limit was not always enough;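 also: cells stimulated with NPY at EC10 then isoproterenol at EC100; 0% = low agonist plus stimulus and 100% = saturating agonist plus stimulus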
NPY1 antag ctr = NPY-Y1 receptor antagonists, selectivity check, counter-screen for NPY-Y2 antagonist project, cell-based | shares compounds with NPY Y2 blocker | cell-based NPY-Y1 antagonism counterscreen | inhibition, % at 3.6 µM | 19% of 710 active; in the data active = inhibition above about 20%;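 also: cells challenged with NPY then isoproterenol with cAMP sensed through a CNG channel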
NPY2 antag conf = NPY-Y2 receptor antagonists, retest of hits, confirmation, HEK293-CNG cells, membrane potential fluorescence, triplicate; 32% of 710 active; shares compounds with NPY Y2 blocker; HEK293 NPY-Y2 CNG channel; inhibition, % at 2.8 µM; AID 1257, 2008;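 active = mean inhibition of triplicate wells above the hit cutoff set in the primary screen, cut at about 17% in these data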;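 also: 0% = DMSO with NPY challenge and 100% = BIIE0246 high control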
The depositor's hits bear a star.

How did CCCCNC(=O)c1onc(CSc2ccccc2F)c1C(=O)O do in these assays?
NPY Y1 blocker: 16; NPY Y2 blocker: 37*; EP2 antag: 17; NPY-Y2 PAM-ag: -21; EP2 modulator: 8; NPY1 pot ag: -35; NPY1 antag ctr: 20; NPY2 antag conf: 18*

How did COCCNC(=O)c1cn(C(C)c2ccc(C)cc2)nn1 (stereo not drawn) do in these assays?
EP2 antag: 20; EP2 modulator: 6

What do the screens show for `CCNC(=S)N(CCCO)Cc1cc2cc(C)c(C)cc2[nH]c1=O`?
EP2 antag: 9; EP2 modulator: -31

What do the screens show for `O=C(NC1CCCCC1)N1CCC(c2nc3ccccc3o2)CC1`?
EP2 antag: 9; EP2 modulator: -2

Results for Cc1cc2cc3c(cc2n2c(=O)n(CC(=O)NCC4CC4)nc12)OCO3 ?
EP2 modulator: -5

How did COCCSc1nnc(NC(=O)c2ccc(Br)cc2)s1 do in these assays?
EP2 antag: 10; EP2 modulator: -15

What do the screens show for `COC(=O)c1ccc(CSc2nc3sc4c(c3c(=O)n2C)CCCC4)o1`?
NPY Y1 blocker: 1; NPY Y2 blocker: 18*; EP2 antag: 13; NPY-Y2 PAM-ag: 7; EP2 modulator: 28; NPY1 pot ag: 4; NPY1 antag ctr: 17; NPY2 antag conf: 19*

How did COc1cccc(-c2nc(-c3ccc(NC(=O)Cc4ccccc4OC)cc3)no2)c1 do in these assays?
NPY Y1 blocker: 5; NPY Y2 blocker: 23*; EP2 antag: 17; NPY-Y2 PAM-ag: -19; EP2 modulator: -1; NPY1 pot ag: -53; NPY1 antag ctr: 5; NPY2 antag conf: 115*

How did CC(C)c1ccc(/C=C/C(=O)NC(=S)Nc2ccc(CN3CCOCC3)cc2)cc1 do in these assays?
NPY Y1 blocker: 3; NPY Y2 blocker: 21*; EP2 antag: 1; NPY-Y2 PAM-ag: -7; EP2 modulator: 3; NPY1 pot ag: -1; NPY1 antag ctr: 25*; NPY2 antag conf: 72*

Results for COc1ccc(N2CC(C(=O)Nc3ccc(C(=O)OC(C)C)cc3)CC2=O)cc1 (stereo not drawn) ?
EP2 antag: 20; EP2 modulator: -35

Results for c1ccc(-c2oc3ncnc(NCCCN4CCOCC4)c3c2-c2ccccc2)cc1 ?
NPY Y1 blocker: 11; NPY Y2 blocker: 18*; EP2 antag: 8; NPY-Y2 PAM-ag: -8; EP2 modulator: 42; NPY1 pot ag: 8; NPY1 antag ctr: 17; NPY2 antag conf: 17

What do the screens show for `COc1ccc(-c2nnc(SCC(=O)N(Cc3ccccc3)C(C)(C)C)o2)c(OC)c1`?
EP2 antag: 8; EP2 modulator: 7

How did CCn1c(=O)n(CC(=O)N2CCc3ccccc32)c2cccnc21 do in these assays?
EP2 antag: 2; EP2 modulator: -15

What do the screens show for `COc1cccc(CN2C(=O)[C@@H]3CCCN3C(=O)c3ccccc32)c1`?
EP2 antag: 9; EP2 modulator: -43

Results for Cc1c(NC(=O)C(Sc2ccccc2)c2ccccc2)cccc1[N+](=O)[O-] (stereo not drawn) ?
NPY Y1 blocker: 6; NPY Y2 blocker: 18*; NPY-Y2 PAM-ag: -10; EP2 modulator: 35; NPY1 pot ag: 1; NPY1 antag ctr: 8; NPY2 antag conf: 12
